Drawing on ChEMBL document CHEMBL5653631, “A Potent and Selective ULK1 Inhibitor Suppresses Autophagy and Sensitizes Cancer Cells to Nutrient Stress” (iScience, 2018), this text covers inhibition and fold change (FC) for three compounds.

Experiment [1] concerns the target Interleukin-1 receptor-associated kinase 1 (Homo sapiens) (UniProt P51617). The experiment in a line: Inhibition of human recombinant IRAK1 at 15 nM in presence of ATP by radiometric assay relative to control.
In experiment [2] the target is Serine/threonine-protein kinase Nek7 (Homo sapiens) (UniProt Q8TDX7). Briefly: Inhibition of human recombinant NEK7 at 15 nM in presence of ATP by radiometric assay relative to control.
Sequence of Serine/threonine-protein kinase Nek7 (Homo sapiens) (Q8TDX7 whole entry, looked up): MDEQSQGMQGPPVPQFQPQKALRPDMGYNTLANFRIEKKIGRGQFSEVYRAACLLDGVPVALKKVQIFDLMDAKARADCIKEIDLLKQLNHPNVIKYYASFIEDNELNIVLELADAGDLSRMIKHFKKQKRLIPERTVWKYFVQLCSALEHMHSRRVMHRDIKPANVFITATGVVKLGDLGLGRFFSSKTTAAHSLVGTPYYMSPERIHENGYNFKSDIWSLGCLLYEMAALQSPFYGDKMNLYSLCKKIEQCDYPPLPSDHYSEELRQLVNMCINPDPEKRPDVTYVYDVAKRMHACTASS
Experiment [3] addresses Serine/threonine-protein kinase 33 (Homo sapiens) (UniProt Q9BYT3). The experiment in a line: Inhibition of human recombinant STK33 at 15 nM in presence of ATP by radiometric assay relative to control.
Experiment [4] deals with Casein kinase II subunit alpha (Homo sapiens) (UniProt P68400). The experiment in a line: Inhibition of human recombinant CK2a1 at 15 nM related to control ULK1.
Sequence of Casein kinase II subunit alpha (Homo sapiens) (P68400 whole entry, looked up): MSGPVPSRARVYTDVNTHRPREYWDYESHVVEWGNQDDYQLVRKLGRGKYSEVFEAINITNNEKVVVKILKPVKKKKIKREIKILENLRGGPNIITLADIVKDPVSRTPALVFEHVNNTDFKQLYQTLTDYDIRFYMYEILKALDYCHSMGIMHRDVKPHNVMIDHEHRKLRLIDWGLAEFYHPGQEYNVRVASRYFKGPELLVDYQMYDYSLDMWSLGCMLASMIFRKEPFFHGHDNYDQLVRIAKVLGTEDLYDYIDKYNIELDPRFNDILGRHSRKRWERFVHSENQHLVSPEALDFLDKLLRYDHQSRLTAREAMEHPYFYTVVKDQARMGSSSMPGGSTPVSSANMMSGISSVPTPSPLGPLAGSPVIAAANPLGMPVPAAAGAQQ
Experiment [5] deals with Protein kinase C eta type (Homo sapiens) (UniProt P24723). Briefly: Inhibition of human recombinant PKCH at 15 nM related to control ULK1.
Sequence of Protein kinase C eta type (Homo sapiens) (P24723 whole entry): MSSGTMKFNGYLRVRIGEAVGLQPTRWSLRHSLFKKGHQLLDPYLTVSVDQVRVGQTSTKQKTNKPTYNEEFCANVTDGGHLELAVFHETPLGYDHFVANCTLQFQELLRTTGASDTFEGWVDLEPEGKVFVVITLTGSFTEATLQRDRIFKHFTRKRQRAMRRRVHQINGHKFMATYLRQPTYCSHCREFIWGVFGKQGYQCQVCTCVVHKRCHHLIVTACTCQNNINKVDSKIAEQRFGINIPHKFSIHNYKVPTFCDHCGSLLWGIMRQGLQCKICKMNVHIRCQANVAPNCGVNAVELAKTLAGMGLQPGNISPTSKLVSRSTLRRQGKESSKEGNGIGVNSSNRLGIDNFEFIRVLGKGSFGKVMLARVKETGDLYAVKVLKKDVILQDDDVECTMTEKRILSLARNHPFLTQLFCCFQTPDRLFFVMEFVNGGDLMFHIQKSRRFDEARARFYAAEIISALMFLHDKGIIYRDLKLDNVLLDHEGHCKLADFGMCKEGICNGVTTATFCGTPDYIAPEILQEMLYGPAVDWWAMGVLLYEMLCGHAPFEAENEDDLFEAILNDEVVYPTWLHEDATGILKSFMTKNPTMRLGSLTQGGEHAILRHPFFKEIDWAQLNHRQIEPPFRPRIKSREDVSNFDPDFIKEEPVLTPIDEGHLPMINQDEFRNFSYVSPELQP
Experiment [6] has as its target Serine/threonine-protein kinase 32B (Homo sapiens) (UniProt Q9NY57). The experiment in a line: Inhibition of human recombinant YANK2 at 15 nM related to control ULK1.
For experiment [7], the target named is Serine/threonine-protein kinase/endoribonuclease IRE1 (Homo sapiens) (UniProt O75460). The experiment in a line: Inhibition of human recombinant IRE1 at 40 nM in presence of ATP by radiometric assay relative to control.
Sequence of Serine/threonine-protein kinase/endoribonuclease IRE1 (Homo sapiens) (O75460 19-977 limits assumed): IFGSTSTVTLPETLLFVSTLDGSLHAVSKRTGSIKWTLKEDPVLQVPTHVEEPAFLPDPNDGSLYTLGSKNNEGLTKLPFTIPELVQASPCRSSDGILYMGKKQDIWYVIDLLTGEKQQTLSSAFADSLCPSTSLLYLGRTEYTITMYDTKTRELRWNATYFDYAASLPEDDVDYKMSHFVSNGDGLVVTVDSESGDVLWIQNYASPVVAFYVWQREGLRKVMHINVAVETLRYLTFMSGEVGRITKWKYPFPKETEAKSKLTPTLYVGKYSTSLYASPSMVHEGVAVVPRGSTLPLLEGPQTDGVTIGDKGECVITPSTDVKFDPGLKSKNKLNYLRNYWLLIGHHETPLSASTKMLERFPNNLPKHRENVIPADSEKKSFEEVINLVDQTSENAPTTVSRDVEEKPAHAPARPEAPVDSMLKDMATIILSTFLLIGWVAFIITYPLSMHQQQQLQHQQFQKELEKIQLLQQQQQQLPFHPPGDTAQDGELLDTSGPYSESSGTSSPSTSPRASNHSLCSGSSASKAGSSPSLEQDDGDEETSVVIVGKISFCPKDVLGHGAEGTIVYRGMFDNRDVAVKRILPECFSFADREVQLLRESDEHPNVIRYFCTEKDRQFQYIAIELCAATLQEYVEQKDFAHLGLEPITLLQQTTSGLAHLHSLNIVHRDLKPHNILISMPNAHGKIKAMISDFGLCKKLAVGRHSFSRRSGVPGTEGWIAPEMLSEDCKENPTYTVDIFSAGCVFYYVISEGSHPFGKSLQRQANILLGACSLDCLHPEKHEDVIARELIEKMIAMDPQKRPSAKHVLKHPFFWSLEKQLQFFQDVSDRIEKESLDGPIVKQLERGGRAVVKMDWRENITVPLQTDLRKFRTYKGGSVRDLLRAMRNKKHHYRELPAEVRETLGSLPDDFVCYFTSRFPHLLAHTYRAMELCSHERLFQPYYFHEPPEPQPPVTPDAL
Experiment [8] deals with T1, Testis-specific serine/threonine-protein kinase 3 (Homo sapiens) (UniProt Q96PN8).
T1 sequence (whole entry): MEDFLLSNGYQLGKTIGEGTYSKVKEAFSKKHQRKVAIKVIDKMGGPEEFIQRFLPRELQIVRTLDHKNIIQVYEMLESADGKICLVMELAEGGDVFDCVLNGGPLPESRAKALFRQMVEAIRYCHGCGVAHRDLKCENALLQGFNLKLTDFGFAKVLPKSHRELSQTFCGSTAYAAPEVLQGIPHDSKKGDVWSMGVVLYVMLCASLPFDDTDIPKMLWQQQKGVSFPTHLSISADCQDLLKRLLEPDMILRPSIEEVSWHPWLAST
Briefly: Inhibition of human recombinant TSSK3 at 40 nM in presence of ATP by radiometric assay relative to control.

For experiment [9], the target named is Protein kinase C gamma type (Homo sapiens) (UniProt P05129). Briefly: Inhibition of human recombinant PKCg at 40 nM related to control ULK1.
Experiment [10] has as its target Serine/threonine-protein kinase PLK1 (Homo sapiens) (UniProt P53350). Briefly: Inhibition of human recombinant PLK1 at 40 nM related to control ULK1.
In experiment [11] the target is Calcium/calmodulin-dependent protein kinase type 1G (Homo sapiens) (UniProt Q96NX5). The experiment in a line: Inhibition of human recombinant CaMK1g at 500 nM in presence of ATP by radiometric assay relative to control.
Experiment [12] deals with Macrophage colony-stimulating factor 1 receptor (Homo sapiens) (UniProt P07333). Briefly: Inhibition of human recombinant FMS at 500 nM in presence of ATP by radiometric assay relative to control.
Experiment [13] addresses T2, Serine/threonine-protein kinase haspin (Homo sapiens) (UniProt Q8TF76).
T2 sequence (whole entry): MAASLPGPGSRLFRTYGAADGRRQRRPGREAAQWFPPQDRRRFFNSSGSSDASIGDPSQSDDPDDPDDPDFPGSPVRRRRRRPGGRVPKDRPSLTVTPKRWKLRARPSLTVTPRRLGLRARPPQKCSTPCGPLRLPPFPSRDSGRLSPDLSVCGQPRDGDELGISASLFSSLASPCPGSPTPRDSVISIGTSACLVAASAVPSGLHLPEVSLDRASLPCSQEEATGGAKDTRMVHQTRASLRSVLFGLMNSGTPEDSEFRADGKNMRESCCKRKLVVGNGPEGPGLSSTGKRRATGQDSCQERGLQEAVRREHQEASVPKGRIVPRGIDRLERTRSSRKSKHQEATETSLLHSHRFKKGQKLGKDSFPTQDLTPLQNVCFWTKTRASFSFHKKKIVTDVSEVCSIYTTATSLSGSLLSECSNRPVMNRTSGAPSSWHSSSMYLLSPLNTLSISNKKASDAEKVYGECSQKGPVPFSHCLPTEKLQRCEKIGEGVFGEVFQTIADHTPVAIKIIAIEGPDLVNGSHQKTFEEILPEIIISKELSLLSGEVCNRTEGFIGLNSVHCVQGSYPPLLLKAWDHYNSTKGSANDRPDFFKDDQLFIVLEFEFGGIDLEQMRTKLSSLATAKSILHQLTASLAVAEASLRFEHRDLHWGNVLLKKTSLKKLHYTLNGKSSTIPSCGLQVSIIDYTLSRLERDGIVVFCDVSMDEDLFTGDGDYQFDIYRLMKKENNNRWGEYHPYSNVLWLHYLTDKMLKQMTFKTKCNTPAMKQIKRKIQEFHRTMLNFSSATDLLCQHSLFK
Briefly: Inhibition of human recombinant Haspin at 500 nM in presence of ATP by radiometric assay relative to control.

For experiment [14], the target named is Protein kinase C beta type (Homo sapiens) (UniProt P05771). Briefly: Inhibition of human recombinant PKCb at 500 nM in presence of ATP by radiometric assay relative to control.
Sequence of Protein kinase C beta type (Homo sapiens) (P05771 2-671 limits assumed): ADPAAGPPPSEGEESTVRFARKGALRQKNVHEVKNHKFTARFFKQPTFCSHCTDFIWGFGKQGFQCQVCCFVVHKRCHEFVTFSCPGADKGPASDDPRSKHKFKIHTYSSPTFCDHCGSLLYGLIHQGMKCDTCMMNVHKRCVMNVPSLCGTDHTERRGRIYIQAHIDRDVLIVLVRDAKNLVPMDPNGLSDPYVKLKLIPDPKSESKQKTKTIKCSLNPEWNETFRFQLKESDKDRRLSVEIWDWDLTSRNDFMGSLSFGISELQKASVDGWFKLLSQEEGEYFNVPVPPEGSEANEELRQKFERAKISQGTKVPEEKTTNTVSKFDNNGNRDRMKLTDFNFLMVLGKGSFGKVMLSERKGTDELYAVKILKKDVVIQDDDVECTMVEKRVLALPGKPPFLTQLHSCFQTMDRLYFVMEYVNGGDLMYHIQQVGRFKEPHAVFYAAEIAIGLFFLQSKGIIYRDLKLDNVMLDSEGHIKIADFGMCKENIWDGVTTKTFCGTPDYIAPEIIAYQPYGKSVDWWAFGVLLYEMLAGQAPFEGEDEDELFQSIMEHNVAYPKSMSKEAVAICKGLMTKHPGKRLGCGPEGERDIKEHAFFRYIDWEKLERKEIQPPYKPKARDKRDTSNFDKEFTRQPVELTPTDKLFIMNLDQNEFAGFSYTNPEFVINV
In experiment [15] the target is NT-3 growth factor receptor (Homo sapiens) (UniProt Q16288). The experiment in a line: Inhibition of human recombinant TRKC at 500 nM in presence of ATP by radiometric assay relative to control.
The target in experiment [16] is T3, Aurora kinase A (Homo sapiens) (UniProt O14965).
T3 sequence (whole entry): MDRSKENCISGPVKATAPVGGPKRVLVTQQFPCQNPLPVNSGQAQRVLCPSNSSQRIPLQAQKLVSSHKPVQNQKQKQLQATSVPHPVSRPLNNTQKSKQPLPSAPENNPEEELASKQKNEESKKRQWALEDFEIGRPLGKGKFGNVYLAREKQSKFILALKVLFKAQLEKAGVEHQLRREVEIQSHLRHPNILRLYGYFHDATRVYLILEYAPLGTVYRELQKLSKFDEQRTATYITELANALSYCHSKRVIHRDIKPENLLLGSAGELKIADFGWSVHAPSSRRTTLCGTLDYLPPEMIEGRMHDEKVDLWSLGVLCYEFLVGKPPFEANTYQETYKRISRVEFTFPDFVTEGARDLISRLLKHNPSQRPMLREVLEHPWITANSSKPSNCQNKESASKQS
Briefly: Inhibition of human recombinant AurA at 500 nM related to control ULK1. The gist of the method:
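Panel of 327 recombinant human kinases, each assayed in vitro by radiometric activity assay in duplicate at a single inhibitor concentration per compound, chosen with reference to its ULK1 inhibition. Activity remaining was expressed as percent of vehicle control, and percent inhibition was calculated as 100 minus percent activity remaining.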

Experiment [17] addresses Tyrosine-protein kinase Blk (Homo sapiens) (UniProt P51451). Briefly: Inhibition of human recombinant BLK at 500 nM related to control ULK1.
The target of experiment [18] is Tau-tubulin kinase 1 (Homo sapiens) (UniProt Q5TCY1). Briefly: Inhibition of human recombinant TTBK1 at 500 nM related to control ULK1.

Sequence of Tyrosine-protein kinase Blk (Homo sapiens) (P51451 2-505 limits assumed): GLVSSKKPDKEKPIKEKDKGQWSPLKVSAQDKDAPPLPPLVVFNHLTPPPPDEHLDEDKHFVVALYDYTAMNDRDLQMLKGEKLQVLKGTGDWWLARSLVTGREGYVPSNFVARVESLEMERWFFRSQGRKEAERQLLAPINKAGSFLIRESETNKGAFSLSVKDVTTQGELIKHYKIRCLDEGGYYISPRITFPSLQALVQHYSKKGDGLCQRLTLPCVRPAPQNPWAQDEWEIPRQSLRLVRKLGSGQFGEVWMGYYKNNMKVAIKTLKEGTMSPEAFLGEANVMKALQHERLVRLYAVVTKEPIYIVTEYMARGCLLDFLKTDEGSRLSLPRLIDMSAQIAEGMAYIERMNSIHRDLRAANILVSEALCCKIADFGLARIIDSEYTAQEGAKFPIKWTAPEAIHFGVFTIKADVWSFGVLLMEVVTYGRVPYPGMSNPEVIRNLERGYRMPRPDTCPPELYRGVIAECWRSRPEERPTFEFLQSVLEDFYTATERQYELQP
Sequence of Serine/threonine-protein kinase 33 (Homo sapiens) (Q9BYT3 whole entry, looked up): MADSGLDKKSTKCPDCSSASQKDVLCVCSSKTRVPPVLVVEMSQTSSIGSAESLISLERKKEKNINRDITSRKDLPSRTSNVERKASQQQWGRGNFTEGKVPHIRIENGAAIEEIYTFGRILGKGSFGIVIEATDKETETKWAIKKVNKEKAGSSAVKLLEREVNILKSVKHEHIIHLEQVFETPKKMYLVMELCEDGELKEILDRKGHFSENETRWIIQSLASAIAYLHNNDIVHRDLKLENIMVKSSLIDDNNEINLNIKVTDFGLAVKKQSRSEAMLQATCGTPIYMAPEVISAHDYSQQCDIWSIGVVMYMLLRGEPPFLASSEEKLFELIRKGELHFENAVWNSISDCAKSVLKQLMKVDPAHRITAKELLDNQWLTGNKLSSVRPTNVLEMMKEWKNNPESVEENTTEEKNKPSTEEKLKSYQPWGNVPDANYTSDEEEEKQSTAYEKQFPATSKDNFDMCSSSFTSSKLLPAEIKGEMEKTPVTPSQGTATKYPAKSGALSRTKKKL

In general, inhibition refers to the percentage by which the read-out fell short of the control. With `CC(C)[C@H](NC(=O)c1cc(-c2cnn3cc(-c4ccc(OCCN5CCCCC5)cc4)cnc23)cs1)C(F)(F)F`, the inhibition worked out at 36% in experiment [1], 0% in experiment [2] and 16% in [3]. The fold change (FC) in experiment [4], in [5] and in [6] was 0 each time.
On to `O=C(N[C@@H](C1CC1)C(F)(F)F)c1cc(-c2cnn3cc(-c4ccc(F)cc4)cnc23)cs1`, for which the inhibition in experiment [7] and in [8] was 0% in each case. Also, the fold change (FC) in experiment [9] and in experiment [10] was 0 throughout.
In the case of `CNC(=O)c1ccccc1Oc1nc(Nc2cc(OC)c(OC)c(OC)c2)ncc1Br`, the inhibition in [11] came to 6%; in experiment [12] it was 19%; in [13], 0%; in experiment [14] it was 7%; in [15], 0%. In addition, the fold change (FC) in experiment [16] was 1.08; in experiment [17] it was 0.39; in experiment [18] it was 0.01.
